ChEMBL document CHEMBL4138215, “Discovery of caffeic acid phenethyl ester derivatives as novel myeloid differentiation protein 2 inhibitors for treatment of acute lung injury” (Eur J Med Chem, 2018)
pIC50: −log10 of the molar value. Calls of active or inactive are those of the source. The calls are words filed in the database; no cut-off is given here.

What was measured:
Peritoneal macrophage [1] = experiment: Anti-inflammatory activity in ICR mouse peritoneal macrophages assessed inhibition of LPS-induced TNF-alpha production at 10 uM preincubated for 30 to 60 mins followed by LPS stimulation measured after 24 hrs by ELISA; type: functional, cell-based
Procedure, shortened: (§1)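 Primary peritoneal macrophages from thioglycollate-elicited ICR mice (3 mL i.p.), collected by PBS lavage and cultured in RPMI-1640 at 37 °C, 5% CO2. Plated at 4*10⁵ cells/well and grown 24 h. Pretreated with compound (30–60 min; screen at 10, dose-response 0.5–10), then LPS for 24 h. TNF-α in the conditioned medium measured by ELISA and expressed relative to LPS alone; DMSO as vehicle.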

Peritoneal macrophage [2] = experiment: Anti-inflammatory activity in ICR mouse peritoneal macrophages assessed inhibition of LPS-induced TNF-alpha production at 10 uM preincubated for 30 to 60 mins followed by LPS stimulation measured after 24 hrs by ELISA relative to control; type: functional; procedure, shortened: as §1
Peritoneal macrophage [3] = experiment: Anti-inflammatory activity in ICR mouse peritoneal macrophages assessed inhibition of LPS-induced TNF-alpha production preincubated for 30 to 60 mins followed by LPS stimulation measured after 24 hrs by ELISA; type: functional, cell-based; procedure, shortened: as §1
[4] = molecular target: Toll-like receptor 4 (Homo sapiens) (UniProt O00206); experiment: Binding affinity to TLR4 (unknown origin) by SPR analysis
Procedure, shortened: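 SPR: TLR4 protein in acetate buffer immobilized after activation with 40 mM EDC/10 mM sNHS. Compound dilutions in PBS with 0.1% SDS, 0.05% Tween-20 and 5% DMSO; first channel used as reference. Association 120 s, dissociation 120 s, 25 °C; KD derived from binding kinetics.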

Mus musculus [5] = experiment: Anti-inflammatory activity in LPS-induced C57BL/6 mouse model of acute lung injury assessed as inhibition of TNF-alpha levels in plasma at 20 mg/kg, ip pretreated for 30 mins followed by LPS challenge measured after 6 hrs by ELISA; type: functional, organism-based; conditions: C57/BL6
Procedure, shortened: (§2)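 ALI model in male C57BL/6 mice: i.p. pretreatment 30 min before intratracheal LPS (5 mg/kg), euthanasia at 6 h. BALF spun at 1000 rpm for 10 min and the supernatant kept; plasma also collected. IL-6 and TNF-α measured by ELISA as pg/ml, mean ± SEM, n = 7.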

Mus musculus [6] = experiment: Anti-inflammatory activity in LPS-induced C57BL/6 mouse model of acute lung injury assessed as inhibition of IL-6 levels in BALF at 20 mg/kg, ip pretreated for 30 mins followed by LPS challenge measured after 6 hrs by ELISA; type: functional, organism-based; conditions: C57/BL6; procedure, shortened: as §2
Mus musculus [7] = experiment: Anti-inflammatory activity in LPS-induced C57BL/6 mouse model of acute lung injury assessed as decrease in lung tissue destruction at 15 mg/kg, ip pretreated for 30 mins followed by LPS challenge measured after 6 hrs by hematoxylin and eosin staining-based light microscopic analysis; type: functional, organism-based; conditions: C57/BL6
Mus musculus [8] = experiment: Anti-inflammatory activity in LPS-induced C57BL/6 mouse model of acute lung injury assessed as decrease in interstitial edema in lung tissue at 15 mg/kg, ip pretreated for 30 mins followed by LPS challenge measured after 6 hrs by hematoxylin and eosin staining-based light microscopic analysis; type: functional, organism-based; conditions: C57/BL6
Mus musculus [9] = experiment: Anti-inflammatory activity in LPS-induced C57BL/6 mouse model of acute lung injury assessed as inhibition of IL-6 levels in plasma at 20 mg/kg, ip pretreated for 30 mins followed by LPS challenge measured after 6 hrs by ELISA; type: functional, organism-based; conditions: C57/BL6; procedure, shortened: as §2
Mus musculus [10] = experiment: Anti-inflammatory activity in LPS-induced C57BL/6 mouse model of acute lung injury assessed as inhibition of IL-6 mRNA levels in lung tissue at 20 mg/kg, ip pretreated for 30 mins followed by LPS challenge measured after 6 hrs by RT-PCR analysis; type: functional, organism-based; conditions: C57/BL6
Procedure, shortened: (§3)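 Male C57BL/6 mice given i.p. pretreatment 30 min before intratracheal LPS 5 mg/kg, lungs taken at 6 h. IL-6 and TNF-α mRNA in lung tissue normalized to β-actin and expressed relative to the LPS group.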

Mus musculus [11] = experiment: Anti-inflammatory activity in LPS-induced C57BL/6 mouse model of acute lung injury assessed as decrease in TNF-alpha production in lung tissue at 15 mg/kg, ip pretreated for 30 mins followed by LPS challenge measured after 6 hrs by immumohistochemical staining-based light microscopic analysis; type: functional, organism-based; conditions: C57/BL6
Procedure, shortened: (§4)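 Male C57BL/6 mice, 18–22 g, n = 7 per group. Compound given i.p. 15 mg/kg in 200 µL, or vehicle, 30 min before intratracheal LPS 5 mg/kg; killed 6 h later. Paraffin lung sections, 5 µm, treated with H2O2, blocked in 5% BSA, then primary anti-CD68 or anti-TNF-α overnight at 4 °C. HRP secondary 2 h at 37 °C, DAB stain, light microscopy at 200×.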

Mus musculus [12] = experiment: Anti-inflammatory activity in LPS-induced C57BL/6 mouse model of acute lung injury assessed as inhibition of TNF-alpha levels in BALF at 20 mg/kg, ip pretreated for 30 mins followed by LPS challenge measured after 6 hrs by ELISA; type: functional, organism-based; conditions: C57/BL6; procedure, shortened: as §2
Mus musculus [13] = experiment: Anti-inflammatory activity in LPS-induced C57BL/6 mouse model of acute lung injury assessed as decrease in inflammatory infiltration in lung tissue at 15 mg/kg, ip pretreated for 30 mins followed by LPS challenge measured after 6 hrs by hematoxylin and eosin staining-based light microscopic analysis; type: functional, organism-based; conditions: C57/BL6
Mus musculus [14] = experiment: Anti-inflammatory activity in LPS-induced C57BL/6 mouse model of acute lung injury assessed as inhibition of myeloperoxidase activity in lung tissue at 15 mg/kg, ip pretreated for 30 mins followed by LPS challenge measured after 6 hrs by H2O2 substrate based assay; type: functional, organism-based; conditions: C57/BL6
Procedure, shortened: (§5)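 Male C57BL/6 mice (n = 7) received 15 mg/kg i.p. in 200 µL, or vehicle, 30 min before intratracheal LPS 5 mg/kg; euthanized at 6 h. Total BALF cells counted as counts/ml. Lung MPO activity determined from absorbance change at 460 nm after a 30 min reaction and reported as U/g.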

Mus musculus [15] = experiment: Anti-inflammatory activity in LPS-induced C57BL/6 mouse model of acute lung injury assessed as inhibition of TNF-alpha mRNA levels in lung tissue at 20 mg/kg, ip pretreated for 30 mins followed by LPS challenge measured after 6 hrs by RT-PCR analysis; type: functional, organism-based; conditions: C57/BL6; procedure, shortened: as §3
Mus musculus [16] = experiment: Anti-inflammatory activity in LPS-induced C57BL/6 mouse model of acute lung injury assessed as inhibition of total cell count in BALF at 15 mg/kg, ip pretreated for 30 mins followed by LPS challenge measured after 6 hrs; type: functional, organism-based; conditions: C57/BL6; procedure, shortened: as §5
Mus musculus [17] = experiment: Anti-inflammatory activity in LPS-induced C57BL/6 mouse model of acute lung injury assessed as decrease in thicken alveolar septa at 15 mg/kg, ip pretreated for 30 mins followed by LPS challenge measured after 6 hrs by hematoxylin and eosin staining-based light microscopic analysis; type: functional, organism-based; conditions: C57/BL6
Mus musculus [18] = experiment: Anti-inflammatory activity in LPS-induced C57BL/6 mouse model of acute lung injury assessed as decrease in CD68 production in lung tissue at 15 mg/kg, ip pretreated for 30 mins followed by LPS challenge measured after 6 hrs by immumohistochemical staining-based light microscopic analysis; type: functional, organism-based; conditions: C57/BL6; procedure, shortened: as §4
Mus musculus [19] = experiment: Anti-inflammatory activity in LPS-induced C57BL/6 mouse model of acute lung injury assessed as decrease in pulmonary congestion in lung tissue at 15 mg/kg, ip pretreated for 30 mins followed by LPS challenge measured after 6 hrs by hematoxylin and eosin staining-based light microscopic analysis; type: functional, organism-based; conditions: C57/BL6

Sequence of Toll-like receptor 4 (Homo sapiens) (O00206 whole entry): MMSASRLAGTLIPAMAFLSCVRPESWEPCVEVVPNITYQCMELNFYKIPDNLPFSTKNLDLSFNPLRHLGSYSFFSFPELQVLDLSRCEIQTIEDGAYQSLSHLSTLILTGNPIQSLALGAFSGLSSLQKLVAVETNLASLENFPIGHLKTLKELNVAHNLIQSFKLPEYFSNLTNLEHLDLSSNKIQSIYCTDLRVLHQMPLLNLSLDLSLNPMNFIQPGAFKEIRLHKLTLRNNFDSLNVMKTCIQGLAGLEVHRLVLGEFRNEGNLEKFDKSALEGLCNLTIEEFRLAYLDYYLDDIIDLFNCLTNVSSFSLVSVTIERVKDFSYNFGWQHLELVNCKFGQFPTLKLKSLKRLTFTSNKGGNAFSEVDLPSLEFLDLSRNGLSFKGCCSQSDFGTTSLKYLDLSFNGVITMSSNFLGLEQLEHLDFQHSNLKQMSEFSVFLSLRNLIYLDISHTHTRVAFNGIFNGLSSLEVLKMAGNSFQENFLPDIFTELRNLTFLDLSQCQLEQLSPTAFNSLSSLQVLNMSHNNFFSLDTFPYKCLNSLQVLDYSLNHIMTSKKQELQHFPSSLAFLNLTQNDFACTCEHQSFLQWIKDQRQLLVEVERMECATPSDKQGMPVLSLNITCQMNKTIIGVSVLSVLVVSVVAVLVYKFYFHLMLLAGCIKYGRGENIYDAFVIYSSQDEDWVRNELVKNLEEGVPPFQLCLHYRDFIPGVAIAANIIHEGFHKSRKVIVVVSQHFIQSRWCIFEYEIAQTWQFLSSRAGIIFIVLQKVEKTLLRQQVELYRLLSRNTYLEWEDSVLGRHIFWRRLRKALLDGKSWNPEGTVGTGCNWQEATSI

| Structure (SMILES) | inhibition (Peritoneal macrophage [1]) | further results |
| --- | --- | --- |
| COc1cc(/C=C/C(=O)NCCc2ccccc2)cc(OC)c1OC | Active | – |
| C=CCOc1ccc(/C=C/C(=O)NCCc2ccccc2)cc1 | Active | – |
| Cc1ncsc1/C=C/C(=O)N[C@@H](Cc1ccc(O)cc1)C(=O)O | inactive | – |
| CCCCCCCCCCNC(=O)/C=C/c1scnc1C | inactive | – |
| CCOC(=O)[C@H](Cc1ccc(O)cc1)NC(=O)/C=C/c1scnc1C | – | inhibition at 10 µM (Peritoneal macrophage [2]): 79.4%; pIC50 (Peritoneal macrophage [3]): 5.50; inhibition (Peritoneal macrophage [3]): Dose-dependent effect |
| CCCCCCCCNC(=O)/C=C/c1scnc1C | inactive | – |
| COc1cc(COc2cc(/C=C/C(=O)NCCc3ccccc3)ccc2OC)cc(OC)c1 | inactive | – |
| COc1ccc(/C=C/C(=O)NCCc2ccccc2)cc1OCc1ccccc1 | inactive | – |
| COc1cc(/C=C/C(=O)NCCc2ccccc2)ccc1OCc1ccccc1 | Active | – |
| COc1ccc(/C=C/C(=O)NCCc2ccccc2)cc1OCc1ccc(C)cc1 | inactive | – |
| COc1cc(/C=C/C(=O)NCCc2ccccc2)ccc1OCc1ccc(C)cc1 | Active | – |
| CCCCCCCNC(=O)/C=C/c1scnc1C | inactive | – |
| COc1ccc(/C=C/C(=O)NCCc2ccccc2)cc1 | Active | – |
| O=C(/C=C/c1ccc(O)cc1)NCCc1ccccc1 | Active | – |
| Cc1ncsc1/C=C/C(=O)N1CCC(c2ccccc2)CC1 | inactive | – |
| CCCCCCCCCNC(=O)/C=C/c1scnc1C | inactive | – |
| Cc1ccc(/C=C/C(=O)NCCc2ccccc2)s1 | Active | – |
| COc1cc(/C=C/C(=O)NCCc2ccccc2)cc(Br)c1O | Active | – |
| O=C(/C=C/c1ccc(N2CCOCC2)cc1)NCCc1ccccc1 | Active | – |
| Cc1ncsc1/C=C/C(=O)N[C@@H](Cc1ccc(O)cc1)C(=O)OC(C)(C)C | – | Activity [4]: inactive; inhibition (Mus musculus [5]): Active; inhibition at 10 µM (Peritoneal macrophage [2]): 82.6%; inhibition (Mus musculus [6]): Active; Activity (Mus musculus [7]): Active; Activity (Mus musculus [8]): Active; pIC50 (Peritoneal macrophage [3]): 5.69; inhibition (Peritoneal macrophage [3]): Dose-dependent effect; inhibition (Mus musculus [9]): Active; inhibition (Mus musculus [10]): Active; Activity (Mus musculus [11]): Active; inhibition (Mus musculus [12]): Active; Activity (Mus musculus [13]): Active; inhibition (Mus musculus [14]): Active; inhibition (Mus musculus [15]): Active; inhibition (Mus musculus [16]): Active; Activity (Mus musculus [17]): Active; Activity (Mus musculus [18]): Active; Activity (Mus musculus [19]): Active |
| COc1ccc(/C=C/C(=O)NCCc2ccccc2)c(OC)c1OC | inactive | – |
| O=C(/C=C/c1cccnc1)NCCc1ccccc1 | Active | – |

| Structure (SMILES) | inhibition (Peritoneal macrophage [1]) | further results |
| --- | --- | --- |
| O=C(/C=C/c1ccc([N+](=O)[O-])cc1)NCCc1ccccc1 | inactive | – |
| Cc1ncsc1/C=C/C(=O)NCCCc1ccccc1 | inactive | – |
| COc1ccc2cc(CCNC(=O)/C=C/c3scnc3C)[nH]c2c1 | inactive | – |
| O=C(/C=C/c1ccc(O)c(O)c1)OCCc1ccccc1 [CAFFEIC ACID PHENETHYL ESTER] | – | inhibition (Mus musculus [5]): Active; inhibition (Mus musculus [6]): Active; pIC50 (Peritoneal macrophage [3]): 5.37; inhibition (Mus musculus [9]): Active; inhibition (Mus musculus [12]): Active; inhibition (Mus musculus [14]): Active; inhibition (Mus musculus [16]): Active |
| Cc1ncsc1/C=C/C(=O)NCCCCc1ccccc1 | inactive | – |
| Cc1ccc(/C=C/C(=O)NCCc2ccccc2)o1 | Active | – |
| Cc1ncsc1/C=C/C(=O)NCCc1ccc(O)cc1 | Active | – |
| COc1cccc(/C=C/C(=O)NCCc2ccccc2)c1OC | inactive | – |
| COc1ccc(/C=C/C(=O)NCCc2ccccc2)cc1OC | Active | – |
| COc1cc(OC)c(OC)cc1/C=C/C(=O)NCCc1ccccc1 | inactive | – |
| Cc1ncsc1/C=C/C(=O)NCCc1ccccc1 | – | inhibition at 10 µM (Peritoneal macrophage [2]): 67.3% |
| COc1cc(OC)c(/C=C/C(=O)NCCc2ccccc2)c(OC)c1 | inactive | – |
| O=C(/C=C/c1ccc(C(F)(F)F)cc1)NCCc1ccccc1 | inactive | – |
| Cc1ncsc1/C=C/C(=O)N[C@@H](Cc1ccccc1)C(=O)OC(C)(C)C | – | inhibition at 10 µM (Peritoneal macrophage [2]): 68.7% |
| Cc1ncsc1/C=C(\C#N)C(=O)NCCc1ccccc1 | Active | – |
| Cc1ncsc1/C=C/C(=O)NCCc1cc2ccccc2[nH]1 | inactive | – |
| COc1cc(/C=C/C(=O)NCCc2ccccc2)ccc1O | Active | – |
| O=C(/C=C/c1ccc2c(c1)OCO2)NCCc1ccccc1 | Active | – |
| Cc1ncsc1/C=C/C(=O)NCCc1ccc(O)c(O)c1 | Active | – |
| COc1ccc(/C=C/C(=O)NCCc2ccccc2)cc1O | Active | – |
| Cc1ncsc1/C=C/C(=O)N[C@@H](Cc1ccccc1)C(=O)O | inactive | – |
